Data on four compounds can be found in ChEMBL document CHEMBL4118256, “Second Generation of Mannich Base-Type Derivatives with in Vivo Activity against Trypanosoma cruzi” (J Med Chem, 2018).

The source made the active and inactive calls. No cut-off for these calls is given here.

The subject of series [1] is Mus musculus. The experiment in a line: Hepatotoxicity in Balb/c mouse infected with Trypanosoma cruzi MHOM/Pe/2011/Arequipa DTU 5 trypamastigotes assessed as change in alkaline phosphatase level at […], po once daily for 5 consecutive days starting from day 10 post infection measured on day 16 post infection by biochemical analysis relative to control. It counts as toxicity, organism-based. The settings on record: in vivo. Summed up: (§1)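 Serum clinical chemistry in Arequipa-infected female BALB/c mice. Oral 20 mg·kg-1 per day for 5 days, started day 10 or day 75 pi. Samples taken at day 16 pi or day 81 pi, and on necropsy day. Markers: CK-MB and LDH (U/L), AST, ALT and alkaline phosphatase (U/L), total bilirubin. Results scored relative to infected untreated controls; uninfected reference n = 15.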

Series [2] relates to Mus musculus. The series can be described thus: Hepatotoxicity in Balb/c mouse infected with Trypanosoma cruzi MHOM/Pe/2011/Arequipa DTU 5 trypamastigotes assessed as increase in ratio of serum ALT to GPT level at […], po once daily for 5 consecutive days starting from day 10 post infection measured on day 16 post infection by biochemical analysis relative to control. It counts as toxicity, organism-based. The settings on record: in vivo.

The test system of series [3] is Mus musculus. The series can be described thus: Nephrotoxicity in Balb/c mouse infected with Trypanosoma cruzi MHOM/Pe/2011/Arequipa DTU 5 trypamastigotes assessed as increase in uric acid level in serum at […], po once daily for 5 consecutive days starting from day 75 post infection measured on day 81 post infection by biochemical analysis relative to control. It counts as toxicity, organism-based. The following applies: in vivo.

Series [4] has as its system Trypanosoma cruzi. The series can be described thus: Antitrypanosomal activity against Trypanosoma cruzi MHOM/Pe/2011/Arequipa DTU 5 trypamastigotes infected in Balb/c mouse assessed as reduction in parasitaemia reactivation in stomach tissue at 100 mg/kg, po pretreated once daily for 5 consecutive days starting from day 75 post infection followed by cyclophosphamide-induced immunosuppression on day 100 post infection every 4 days for a maximum of 3 doses measured on day 127 post infection by PCR method. Further details: scale not given: the % may be the effect or the level left. It counts as functional.

Series [5] deals with Trypanosoma cruzi. The series can be described thus: Antitrypanosomal activity against Trypanosoma cruzi MHOM/Pe/2011/Arequipa DTU 5 trypamastigotes infected in Balb/c mouse assessed as reduction in parasitaemia level at 100 mg/kg, po once daily for 5 consecutive days starting from day 10 post infection measured up to day 50 post infection by Neubauer chamber method. It counts as functional, organism-based.

The test system of series [6] is Trypanosoma cruzi. The experiment in a line: Antitrypanosomal activity against Trypanosoma cruzi MHOM/Pe/2011/Arequipa DTU 5 trypamastigotes infected in Balb/c mouse assessed as reduction in parasitaemia reactivation in heart tissue at 100 mg/kg, po pretreated once daily for 5 consecutive days starting from day 75 post infection followed by cyclophosphamide-induced immunosuppression on day 100 post infection every 4 days for a maximum of 3 doses measured on day 127 post infection by PCR method. It counts as functional. Further details: scale not given: the % may be the effect or the level left. Summed up:
(§2)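 Necropsy on day 127 pi after oral treatment and cyclophosphamide immunosuppression. Tissue DNA was amplified by PCR targeting the ~300 bp T. cruzi SOD gene, 200 nM each primer, 30 cycles with 55.5 °C annealing. Products run on 2 % agarose; positive organs counted out of six mice.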

Series [7] relates to Trypanosoma cruzi. The series can be described thus: Antitrypanosomal activity against Trypanosoma cruzi MHOM/Pe/2011/Arequipa DTU 5 trypamastigotes infected in Balb/c mouse assessed as reduction in parasitaemia reactivation at 20 mg/kg, po pretreated once daily for 5 consecutive days starting from day 75 post infection followed by cyclophosphamide-induced immunosuppression on day 100 post infection every 4 days for a maximum of 3 doses measured up to 1 week post immunosuppression by Neubauer chamber method. It counts as functional. Also on record: scale not given: the % may be the effect or the level left. The gist of the method: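 Female BALB/c mice (8-10 weeks, 20-25 g), groups of six, infected i.p. with 5 x 10^5 bloodstream trypomastigotes in 0.2 mL PBS; oral dosing 20 mg·kg-1 per day for 5 days in 5% DMSO/0.5% HPMC vehicle. After day 100 pi, cyclophosphamide 200 mg·kg-1 i.p. every 4 days, up to three doses. Within 1 week after the last dose, fresh-blood bloodstream trypomastigotes counted in a Neubauer chamber. Reactivation expressed relative to untreated infected controls.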

Series [8] relates to Trypanosoma cruzi. The experiment in a line: Antitrypanosomal activity against Trypanosoma cruzi MHOM/Pe/2011/Arequipa DTU 5 trypamastigotes infected in Balb/c mouse assessed as reduction in parasitaemia reactivation in spleen tissue at 20 mg/kg, po pretreated once daily for 5 consecutive days starting from day 10 post infection followed by cyclophosphamide-induced immunosuppression on day 100 post infection every 4 days for a maximum of 3 doses measured on day 127 post infection by PCR method. It counts as functional. Further details: scale not given: the % may be the effect or the level left.

Series [9] concerns Mus musculus. The series can be described thus: Cardiotoxicity in Balb/c mouse infected with Trypanosoma cruzi MHOM/Pe/2011/Arequipa DTU 5 trypamastigotes assessed as decrease in ratio of creatine kinase in muscle to brain at 20 mg/kg, po once daily for 5 consecutive days starting from day 75 post infection measured on day 81 post infection by biochemical analysis relative to control. It counts as toxicity, organism-based. Also on record: scale not given: the % may be the effect or the level left. The following applies: in vivo. Summed up: as §1

The subject of series [10] is Trypanosoma cruzi. The series can be described thus: Antitrypanosomal activity against Trypanosoma cruzi MHOM/Pe/2011/Arequipa DTU 5 trypamastigotes infected in Balb/c mouse assessed as reduction in parasitaemia level at 20 mg/kg, po once daily for 5 consecutive days starting from day 10 post infection measured on day 47 post infection by Neubauer chamber method. It counts as functional, organism-based. Summed up:
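Six female BALB/c mice per group, infected i.p. with 5 x 10^5 Arequipa bloodstream trypomastigotes in PBS. Oral dosing once daily for 5 days from day 10 pi, 20 mg·kg-1 per day in aqueous 5 % DMSO/0.5 % HPMC, vehicle to controls. Blood trypomastigotes counted in a Neubauer chamber (parasites·mL-1); means ± SD.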

For series [11], the system named is Mus musculus. The experiment in a line: Cardiotoxicity in Balb/c mouse infected with Trypanosoma cruzi MHOM/Pe/2011/Arequipa DTU 5 trypamastigotes assessed as change in ratio of creatine kinase in muscle to brain at 20 mg/kg, po once daily for 5 consecutive days starting from day 75 post infection measured on day 127 post infection by biochemical analysis relative to control. It counts as toxicity, organism-based. The following applies: in vivo. Summed up:
as §1

The subject of series [12] is Mus musculus. The series can be described thus: Cardiotoxicity in Balb/c mouse infected with Trypanosoma cruzi MHOM/Pe/2011/Arequipa DTU 5 trypamastigotes assessed as change in ratio of creatine kinase in muscle to brain at 20 mg/kg, po once daily for 5 consecutive days starting from day 10 post infection measured on day 127 post infection by biochemical analysis relative to control. The settings on record: in vivo. It counts as toxicity, organism-based. Summed up:
as §1

Series [13] relates to Mus musculus. The series can be described thus: Nephrotoxicity in Balb/c mouse infected with Trypanosoma cruzi MHOM/Pe/2011/Arequipa DTU 5 trypamastigotes assessed as decrease in urea level in serum at 20 mg/kg, po once daily for 5 consecutive days starting from day 10 post infection measured on day 127 post infection by biochemical analysis relative to control. It counts as toxicity, organism-based. Also on record: scale not given: the % may be the effect or the level left. The settings on record: in vivo.

Series [14] relates to Trypanosoma cruzi. The series can be described thus: Antitrypanosomal activity against Trypanosoma cruzi MHOM/Pe/2011/Arequipa DTU 5 trypamastigotes infected in Balb/c mouse assessed as reduction in parasitaemia reactivation in heart tissue at 20 mg/kg, po pretreated once daily for 5 consecutive days starting from day 10 post infection followed by cyclophosphamide-induced immunosuppression on day 100 post infection every 4 days for a maximum of 3 doses measured on day 127 post infection by PCR method. Also on record: scale not given: the % may be the effect or the level left. It counts as functional. Summed up:
as §2

Series [15] relates to Mus musculus. The experiment in a line: Toxicity in Balb/c mouse assessed as death at 20 mg/kg, po once daily for 5 consecutive days starting from day 75 post infection. The following applies: in vivo. It counts as organism-based. Summed up:
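Female BALB/c mice (8-10 weeks, 20-25 g), groups of six, infected i.p. with 5 x 10^5 Arequipa bloodstream trypomastigotes. Dosing was oral, 20 mg·kg-1 per day for 5 days, given as a 2 mg·mL-1 suspension in 5% DMSO/0.5% hydroxypropyl methylcellulose. Treatment started day 10 pi (acute phase) or day 75 pi (chronic phase). Deaths and body-mass loss were monitored during and after treatment.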

Turning to `COc1ccc(C(=O)CCN2CCN(c3ccc([N+](=O)[O-])cc3)CC2)cc1`, the Activity in the series on Mus musculus [1] was under 10%; with Mus musculus [2], over 40%.

`COc1ccc(C(=O)CCN2CCN(c3ccc(F)cc3)CC2)cc1`: in the series with Mus musculus [3], the Activity result is recorded as “<= 10%”.

Consider `COc1ccc(C(=O)CCN2CCN(c3ccc(Cl)cc3)CC2)cc1`, for which the Activity in the series on Trypanosoma cruzi [4] and with Trypanosoma cruzi [6] was 78% throughout. In the series on Trypanosoma cruzi [5], the result was Active.

For `O=C(Cn1ccnc1[N+](=O)[O-])NCc1ccccc1` [BENZNIDAZOLE], the Activity is on record as 51% in the series with Trypanosoma cruzi [7]; 33% with Trypanosoma cruzi [8]; “<= 10%” in the series with Mus musculus [9]; under 10% with Mus musculus [11]; under 10% in the series on Mus musculus [12]; “<= 30%” in the series with Mus musculus [13]. Besides, the Activity is 33% in the series with Trypanosoma cruzi [14] and “Non-Toxic” in the series with Mus musculus [15]. The result with Trypanosoma cruzi [10] was inactive.
